Assay results reported in ChEMBL document CHEMBL1240462, “Synthesis and pharmacological evaluation of new methyloxiranylmethoxyxanthone analogues” (Eur J Med Chem, 2010).
pIC50: −log10 of the molar value. Where a name gives a salt, the structure may show the parent alone. The source made the active and inactive calls. The calls are words filed in the database; no cut-off is given here.

What was measured:
[1] = system: DU-145; experiment: Cytotoxicity against human DU145 cells after 4 days by MTT assay; assay type: functional, cell-based; conditions: DU-145, 96 h
Outline: (§1)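 Cells seeded at 2-4 × 10^4 per well and attached overnight in medium with 10% FBS, 5% CO₂, 37 °C. Medium replaced on day 1 with graded compound concentrations. On day 4, MTT added (0.5 mg/mL final) for 4 h, formazan dissolved in DMSO, absorbance read at 570 nm. IC50 from four-parameter logistic fit; mean ± SD of three experiments in triplicate.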

[2] = system: MDA-MB-231; experiment: Cytotoxicity against human MDA-MB-231 cells after 4 days by MTT assay; assay type: functional, cell-based; conditions: MDA-MB-231, 96 h; outline: as §1
[3] = system: HeLa; experiment: Cytotoxicity against human HeLa cells after 4 days by MTT assay; assay type: functional, cell-based; conditions: 96 h; outline: as §1
[4] = target: DNA topoisomerase 2-alpha (Homo sapiens) (UniProt P11388); experiment: Inhibition of human topoisomerase 2alpha-mediated relaxation of supercoiled pBR322 DNA at 20 uM after 30 mins by agarose gel electrophoresis
DNA topoisomerase 2-alpha (Homo sapiens), sequence (P11388 whole entry): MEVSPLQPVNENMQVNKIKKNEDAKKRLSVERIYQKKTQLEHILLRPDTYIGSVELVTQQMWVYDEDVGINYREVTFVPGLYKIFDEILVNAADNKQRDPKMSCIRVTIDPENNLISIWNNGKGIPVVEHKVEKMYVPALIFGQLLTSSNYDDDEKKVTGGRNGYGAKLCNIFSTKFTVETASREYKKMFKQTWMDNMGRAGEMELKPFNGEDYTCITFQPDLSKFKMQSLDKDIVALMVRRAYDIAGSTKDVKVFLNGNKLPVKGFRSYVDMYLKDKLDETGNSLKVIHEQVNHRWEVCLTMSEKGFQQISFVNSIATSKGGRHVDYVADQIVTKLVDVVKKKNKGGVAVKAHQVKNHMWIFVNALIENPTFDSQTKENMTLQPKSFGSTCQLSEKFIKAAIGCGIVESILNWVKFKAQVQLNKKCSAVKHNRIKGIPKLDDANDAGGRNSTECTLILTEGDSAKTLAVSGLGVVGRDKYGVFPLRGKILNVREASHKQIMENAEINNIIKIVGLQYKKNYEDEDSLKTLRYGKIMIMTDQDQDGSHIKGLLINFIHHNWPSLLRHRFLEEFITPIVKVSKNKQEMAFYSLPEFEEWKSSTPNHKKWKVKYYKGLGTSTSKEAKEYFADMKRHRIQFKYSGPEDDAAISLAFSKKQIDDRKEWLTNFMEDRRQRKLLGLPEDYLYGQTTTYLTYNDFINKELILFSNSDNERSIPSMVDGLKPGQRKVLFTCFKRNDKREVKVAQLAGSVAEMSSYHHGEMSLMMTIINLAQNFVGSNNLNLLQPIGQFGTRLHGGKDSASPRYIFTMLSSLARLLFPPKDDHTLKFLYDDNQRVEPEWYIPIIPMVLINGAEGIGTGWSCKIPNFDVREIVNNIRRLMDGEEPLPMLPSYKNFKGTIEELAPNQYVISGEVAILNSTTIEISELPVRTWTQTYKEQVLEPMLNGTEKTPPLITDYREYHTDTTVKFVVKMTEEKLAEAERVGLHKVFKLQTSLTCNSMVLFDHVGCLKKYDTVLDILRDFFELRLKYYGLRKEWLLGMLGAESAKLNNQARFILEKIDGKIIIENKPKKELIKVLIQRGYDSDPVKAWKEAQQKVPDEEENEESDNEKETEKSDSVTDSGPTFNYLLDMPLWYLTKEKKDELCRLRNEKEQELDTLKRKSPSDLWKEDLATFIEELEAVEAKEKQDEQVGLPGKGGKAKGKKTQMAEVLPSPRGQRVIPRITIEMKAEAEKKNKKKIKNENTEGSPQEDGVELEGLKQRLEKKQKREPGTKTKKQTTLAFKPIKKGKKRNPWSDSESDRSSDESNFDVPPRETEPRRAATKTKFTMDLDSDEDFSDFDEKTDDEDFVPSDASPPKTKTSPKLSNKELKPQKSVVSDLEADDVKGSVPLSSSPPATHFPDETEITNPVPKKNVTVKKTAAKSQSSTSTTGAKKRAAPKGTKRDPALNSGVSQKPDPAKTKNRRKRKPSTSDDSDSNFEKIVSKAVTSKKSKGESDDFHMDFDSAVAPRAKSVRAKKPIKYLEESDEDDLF

[5] = system: HCT-116; experiment: Cytotoxicity against human HCT116 cells after 4 days by MTT assay; assay type: functional, cell-based; conditions: HCT-116, 96 h; outline: as §1
[6] = system: MCF7; experiment: Cytotoxicity against human MCF7 cells after 4 days by MTT assay; assay type: functional, cell-based; conditions: MCF7, 96 h; outline: as §1
[7] = target: DNA topoisomerase 2-alpha (Homo sapiens) (UniProt P11388); experiment: Inhibition of human topoisomerase 2alpha-mediated relaxation of supercoiled pBR322 DNA at 100 uM after 30 mins by agarose gel electrophoresis
[8] = system: Nucleic Acid; experiment: Binding affinity to Escherichia coli linearized pBR322 DNA at 100 uM after 2 hrs by agarose gel electrophoresis; assay type: nucleic-acid assay
Outline: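 DNA cross-linking: 0.5 µg EcoRI-linearized, ethanol-precipitated pBR322 incubated with compound (100 μM) for 2 h at RT in 10 mM Tris-HCl, 1 mM EDTA, pH 8.0. Run on denaturing 1.2% alkaline agarose (50 mM NaOH, 1 mM EDTA running buffer), then neutralized 1 h in 100 mM Tris, 150 mM NaCl, pH 7.6.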

[9] = system: HCT-116; experiment: Ratio of compound IC50 to adriamycin IC50 for human HCT116 cells; assay type: functional
[10] = system: MCF7; experiment: Ratio of compound IC50 to adriamycin IC50 for human MCF7 cells; assay type: functional
[11] = system: HeLa; experiment: Ratio of compound IC50 to adriamycin IC50 for human HeLa cells; assay type: functional
[12] = system: DU-145; experiment: Ratio of compound IC50 to adriamycin IC50 for human DU145 cells; assay type: functional

COc1cc(OCC(O)CCl)cc2oc3ccccc3c(=O)c12 (centres undefined)
pIC50 [1]: 4.40
pIC50 [2]: < 4.00
pIC50 [3]: < 4.00
inhibition [4]: 1%
pIC50 [5]: 4.67
pIC50 [6]: < 4.00
inhibition [7]: 33%

CC(O)(CCl)COc1cc(O)c2c(=O)c3ccccc3oc2c1 (centres undefined)
pIC50 [1]: < 4.00
pIC50 [2]: < 4.00
pIC50 [3]: < 4.00
inhibition [4]: 20%
pIC50 [5]: 4.33
pIC50 [6]: < 4.00
inhibition [7]: 52%

COc1cccc2c(=O)c3c(O)cc(OCC4(C)CO4)cc3oc12 (centres undefined)
pIC50 [1]: < 4.00
pIC50 [2]: < 4.00
pIC50 [3]: < 4.00
inhibition [4]: 3%
pIC50 [5]: 4.16
pIC50 [6]: < 4.00
inhibition [7]: 23%

COc1cccc2c(=O)c3c(O)cc(OCC(C)(O)CCl)cc3oc12 (centres undefined)
pIC50 [1]: 5.14
pIC50 [2]: 4.81
pIC50 [3]: 4.17
inhibition [4]: 41%
pIC50 [5]: 4.80
pIC50 [6]: 4.05
inhibition [7]: 85%

COc1cccc2c(=O)c3c(OC)cc(OCC(O)CCl)cc3oc12 (centres undefined)
pIC50 [1]: 4.82
pIC50 [2]: 4.25
pIC50 [3]: 4.23
inhibition [4]: 2%
pIC50 [5]: 4.79
pIC50 [6]: 4.29
inhibition [7]: 83%

CC1(COc2cc(O)c3c(=O)c4ccccc4oc3c2)CO1 (centres undefined)
pIC50 [1]: 4.72
pIC50 [2]: 4.38
pIC50 [3]: 4.84
inhibition [4]: 11%
pIC50 [5]: 4.92
pIC50 [6]: 4.82
inhibition [7]: 25%

CC[C@@]1(O)C(=O)OCc2c1cc1n(c2=O)Cc2cc3ccccc3nc2-1 [CAMPTOTHECIN]
pIC50 [3]: 5.96
pIC50 [5]: 5.64
pIC50 [6]: 4.85

CC1(COc2cc(OCC3(C)CO3)c3c(=O)c4ccccc4oc3c2)CO1 (centres undefined)
pIC50 [1]: 5.41
Activity [8]: Active
pIC50 [2]: 4.17
pIC50 [3]: 4.80
inhibition [4]: 24%
pIC50 [5]: 5.59
pIC50 [6]: 4.82
inhibition [7]: 41%

COc1cccc2c(=O)c3c(OCC4CO4)cc(OCC4CO4)cc3oc12 (centres undefined)
pIC50 [1]: 5.62
Activity [8]: Active
pIC50 [2]: 5.27
pIC50 [3]: 5.33
inhibition [4]: 9%
pIC50 [5]: 5.70
pIC50 [6]: 5.00
inhibition [7]: 71%

COc1cc(OCC2CO2)cc2oc3ccccc3c(=O)c12 (centres undefined)
pIC50 [1]: 5.82
pIC50 [2]: 4.96
pIC50 [3]: 4.98
inhibition [4]: 5%
pIC50 [5]: 5.18
pIC50 [6]: 4.85
inhibition [7]: 51%

COc1cccc2c(=O)c3c(OCC(O)CCl)cc(OCC4CO4)cc3oc12 (centres undefined)
pIC50 [1]: 5.41
pIC50 [2]: 4.72
pIC50 [3]: 4.38
inhibition [4]: 27%
pIC50 [5]: 5.00
pIC50 [6]: 4.16
inhibition [7]: 65%

COc1cccc2c(=O)c3c(OC)cc(OCC4CO4)cc3oc12 (centres undefined)
pIC50 [1]: 6.10
Ratio IC50 [9]: 2
Ratio IC50 [10]: 2
Ratio IC50 [11]: 2
pIC50 [2]: 5.42
pIC50 [3]: 5.21
Ratio IC50 [12]: 2
inhibition [4]: 0%
pIC50 [5]: 5.82
pIC50 [6]: 5.10
inhibition [7]: 4%

COc1cccc2c1C(=O)c1c(O)c3c(c(O)c1C2=O)C[C@@](O)(C(=O)CO)C[C@@H]3O[C@H]1C[C@H](N)[C@H](O)[C@H](C)O1 [DOXORUBICIN HYDROCHLORIDE]
pIC50 [1]: 5.85
pIC50 [2]: 5.36
pIC50 [5]: 5.40

COc1cccc2c(=O)c3c(OCC4(C)CO4)cc(OCC4(C)CO4)cc3oc12 (centres undefined)
pIC50 [1]: 6.05
Ratio IC50 [9]: 2
Ratio IC50 [10]: 2
Activity [8]: Active
Ratio IC50 [11]: 2
pIC50 [2]: 5.29
pIC50 [3]: 5.82
Ratio IC50 [12]: 2
inhibition [4]: 15%
pIC50 [5]: 6.10
pIC50 [6]: 5.60
inhibition [7]: 48%

COc1cc([C@@H]2c3cc4c(cc3[C@@H](O[C@@H]3O[C@@H]5CO[C@@H](C)O[C@H]5[C@H](O)[C@H]3O)[C@H]3COC(=O)[C@H]23)OCO4)cc(OC)c1O [ETOPOSIDE]
pIC50 [1]: 4.86
pIC50 [5]: 4.92
pIC50 [6]: 4.76
